Measured values from ChEMBL document CHEMBL1133812, “Small molecule somatostatin receptor subtype-2 antagonists” (Bioorg Med Chem Lett, 2001).
pIC50: −log10 of the molar value. Where a SMILES comes first, the peptide text is derived from it. [ ]: non-standard residue; d: D form. The star is where a group is joined. Phe(3-F) = N[C@@H](Cc1cccc(F)c1)C(=O)O; Tos = Cc1ccc(S(=O)(=O)*)cc1

Experiments:
[1] = target: Somatostatin receptor type 2 (Sus scrofa); assay: Inhibitory concentration towards binding of sst2 receptor using [125I]somatostatin as radioligand in Neuro2A cells
[2] = target: Somatostatin receptor type 2 (Homo sapiens, UniProt P30874); assay: Antagonistic activity towards sst2 receptor in GH4C1 cells a concentration of 1-2 x 10e6/mL incubated for 20 minutes; assay type: functional, cell-based, GH4-C1
In short: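 GH4C1 pituitary cells (1–2×10⁶/mL) exposed to compound dose-titrations with 100 nM VIP plus 10 nM somatostatin 14, 20 min at 37 °C. cAMP content read against cAMP standards in adenylyl cyclase activation plates. Antagonism scored as a cAMP rise over VIP+somatostatin control wells. Values from single experiments or means of 2–4 replicate experiments.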

Chain of Somatostatin receptor type 2 (P30874 whole entry): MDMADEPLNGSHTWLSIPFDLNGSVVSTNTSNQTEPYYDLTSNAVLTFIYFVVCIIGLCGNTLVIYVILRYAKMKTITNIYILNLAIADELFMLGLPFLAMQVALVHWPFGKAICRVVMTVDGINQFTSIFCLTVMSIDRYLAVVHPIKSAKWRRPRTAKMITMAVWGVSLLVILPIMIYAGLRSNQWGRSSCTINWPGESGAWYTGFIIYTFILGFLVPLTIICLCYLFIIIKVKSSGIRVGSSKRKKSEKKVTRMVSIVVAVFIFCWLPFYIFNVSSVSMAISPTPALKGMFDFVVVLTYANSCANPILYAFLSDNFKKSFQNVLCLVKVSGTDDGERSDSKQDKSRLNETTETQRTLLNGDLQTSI

CC(C)(C)C1N[C@H](C(=O)NC(Cc2cccc3ccccc23)C(N)=O)CSSC[C@@H](NC(=O)C(N)Cc2cccc(F)c2)C(=O)NC(Cc2cccnc2)C(=O)N[C@@H](Cc2c[nH]c3ccccc23)C(=O)N[C@@H](CCCCN)C1=O (stereo partly drawn)
pIC50 ([1]; neuro2a): 8.39
pIC50 ([2]; gh4-c1): 6.57

Cc1ccc(C(=O)N2CCN(C(=O)N[C@H](Cc3c[nH]c4ccccc34)C(=O)N[C@@H](CCCCN)C(=O)OC(C)(C)C)CC2)cc1
pIC50 [1]: 8.36
pIC50 [2]: 7.17

CC(C)(C)OC(=O)[C@H](CCCCN)NC(=O)[C@@H](Cc1c[nH]c2ccccc12)NC(=O)N1CCC(n2c(=O)[nH]c3ccccc32)CC1
pIC50 [1]: 9.59
pIC50 [2]: 8.19

CC(C)(C)OC(=O)[C@H](CCCCN)NC(=O)[C@H](Cc1c[nH]c2ccccc12)NC(=O)c1ccc(-c2ccccc2)cc1
pIC50 [1]: 7.07
pIC50 [2]: 5.92

CC(C)(C)OC(=O)[C@H](CCCCN)NC(=O)[C@@H](Cc1c[nH]c2ccccc12)NC(=O)N1CCN(S(=O)(=O)c2ccccc2)CC1
pIC50 [1]: 8.54
pIC50 [2]: 7.54

CC(C)(C)OC(=O)[C@H](CCCCN)NC(=O)[C@@H](Cc1c[nH]c2ccccc12)NC(=O)C1CCN(S(=O)(=O)c2ccccc2)CC1
pIC50 [1]: 8.49
pIC50 [2]: 6.92

COC(=O)[C@H](CCCN=C(N)N)NC(=O)[C@H](Cc1cccc(F)c1)NS(=O)(=O)c1ccc(C)cc1 (Tos-[Phe(3-F)]-Arg-OMe)
pIC50 [1]: < 5.70
pIC50 [2]: 5.19

Cc1ccc(S(=O)(=O)N2CCN(C(=O)N[C@H](Cc3c[nH]c4ccccc34)C(=O)N[C@@H](CCCCN)C(=O)OC(C)(C)C)CC2)cc1
pIC50 [1]: 8.04
pIC50 [2]: 5.11

CC(C)(C)OC(=O)[C@H](CCCCN)NC(=O)[C@@H](Cc1c[nH]c2ccccc12)NC(=O)N1CCN(C(=O)c2ccccc2)CC1
pIC50 [1]: 8.16
pIC50 [2]: 5.80
